These results are taken from article PMC7111624 (Phytochemistry, 2016).

The subject of one assay is HK2. As to the kind of experiment: Western blot expression level in U87-MG cells: HK2. The class given is cell-based, human. The note with it: 10 µM, 48 h (Fig. S83). A digest of the protocol:
(§1)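 U87-MG cells were treated for 48 h with test compound (5 or 10 μM) or left untreated as control. Protein was extracted and analysed by western blot, with β-actin as internal loading control.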
In general terms: A western blot detects proteins with antibodies after separation by electrophoresis.

In another assay the test system is PKM2. As to the kind of experiment: Western blot expression level in U87-MG cells: PKM2. The class given is cell-based, human. The note with it: 10 µM, 48 h (Fig. S83). An outline of the steps:
as §1

The next assay concerns GLS. Put plainly: Western blot expression level in U87-MG cells: GLS. It counts as cell-based, human. The note with it: 10 µM, 48 h (Fig. S83). An outline of the steps:
as §1

A further assay deals with FASN. As to the kind of experiment: Western blot expression level in U87-MG cells: FASN. The class given is cell-based, human. The note with it: 10 µM, 48 h (Fig. S83). A digest of the protocol:
as §1

The test system of the next assay is human erythrocytes. As to the kind of experiment: Intracellular K+ uptake in erythrocytes. The class given is cell-based. The note with it: 90 min. A digest of the protocol:
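Fresh human blood was spun at 660 g for 10 min at 4 °C. Erythrocytes were washed three times in GNS buffer (50 g/L glucose, 9 g/L NaCl) and made into a 50% suspension. Cells were treated with test compound in isotonic KCl for 90 min at 37 °C, with a positive control ionophore, then stopped on ice. They were washed five times in cold GNS, haemolysed in water overnight, and digested in HNO3/HClO4. K+ was measured by atomic absorption against a KCl calibration curve.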

In the next assay the test system is U251. As to the kind of experiment: SRB proliferation assay, U251 glioma cells. It counts as cell-based, human. The note with it: HA vs U251. A digest of the protocol: (§2)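 Each ratio is the IC50 in normal human astrocytes divided by the IC50 in the glioma line. Glioma IC50 came from an SRB proliferation assay after 72 h of treatment across a concentration series. Doxorubicin was the positive control and untreated cells the negative control. Values are means ± S.D.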
Background: In SRB staining, fixed cells bind dye roughly in proportion to their protein.

Another assay has as its system U87-MG. As to the kind of experiment: SRB proliferation assay, U87-MG glioma cells. The note with it: HA vs U87-MG. The class given is cell-based, human. A digest of the protocol:
as §2

The test system of the next assay is SHG-44. As to the kind of experiment: SRB proliferation assay, SHG-44 glioma cells. It counts as cell-based, human. The note with it: HA vs SHG-44. An outline of the steps: as §2
A further assay concerns C6. As to the kind of experiment: SRB proliferation assay, C6 glioma cells. The note with it: HA vs C6. The class given is cell-based, rat. A digest of the protocol: as §2
The next assay deals with human astrocytes (HA). Put plainly: Growth inhibition of normal human astrocytes. It counts as cell-based. The note with it: Astrocyte, read-out: IC50, human astrocytes (HA).
The test system of the next assay is U87-MG cells. As to the kind of experiment: Cell cycle assay. It counts as cell-based, human. The note with it: 0.8 μM, 12 h.
A further assay deals with U251 cells. As to the kind of experiment: Cell cycle assay. The note with it: U251, 0.8 μM, 12 h. It counts as cell-based, human.

Each structure is given as a SMILES string.

Consider `CC(C)[C@@H]1NC(=O)[C@H](C)OC(=O)[C@@H](C(C)C)NC(=O)[C@@H](C(C)C)OC(=O)[C@H](C(C)C)NC(=O)[C@H](C)OC(=O)[C@@H](C(C)C)NC(=O)[C@@H](C(C)C)OC(=O)[C@H](C(C)C)NC(=O)[C@H](C)OC(=O)[C@@H](C(C)C)NC(=O)[C@@H](C(C)C)OC1=O` [Compound 1, valinomycin], for which the “expression level of HK2” value with HK2 is on record as “remarkably reduced expression levels”. The “expression level of PKM2” value in the assay with PKM2 was “little effect on the downregulation”. The “expression level of GLS” value with GLS is “remarkably reduced expression levels”. For the same compound, in the assay with FASN, the “expression level of FANS” value is recorded as “remarkably reduced expression levels”. Further, the results for the “+ % increase of intracellular K+ = (Compound−CON)/CON × 100%” value in the assay with human erythrocytes (0.01 μM), in the assay on human erythrocytes (0.05 μM) and in the assay with human erythrocytes (0.1 μM) were 19.06%, 83.43% and 75.63%, respectively. The “K+ (intracellular, erythrocytes)” value in the assay on human erythrocytes (0.01 μM) was 3.81 ± 0.01 mg/mL; in the assay with human erythrocytes (0.05 μM), 5.87 ± 0.00 mg/mL; in the assay on human erythrocytes (0.1 μM), 5.62 ± 0.01 mg/mL.

In the case of `COc1cccc2c1C(=O)c1c(O)c3c(c(O)c1C2=O)C[C@@](O)(C(=O)CO)C[C@@H]3O[C@H]1C[C@H](N)[C@H](O)[C@H](C)O1` [Doxorubicin (DOX), Doxorubicin], the “Ratios of IC50HA/IC50GC, U251” value in the assay on U251 is on record as 3. Also, the “Ratios of IC50HA/IC50GC, U87-MG” value in the assay with U87-MG worked out at 22. In addition, the “Ratios of IC50HA/IC50GC, SHG-44” value in the assay with SHG-44 is listed as 5. For the same compound, the “Ratios of IC50HA/IC50GC, C6” value in the assay on C6 came to 17. In addition, in the assay with human astrocytes (HA), the IC50 turned out to be 8.7 ± 1.2 µM. Further, in the assay on U87-MG cells, the “G0/G1, percentage of cells” value worked out at 90.65%; the “G2/GM, percentage of cells” value is 3.83%; the “S, percentage of cells” value was 5.52%. In addition, in the assay with U87-MG cells (increase vs control), the “Compound(G0/G1)−CON(G0/G1)” value was 49.69%. Moreover, in the assay with U251 cells, the “G0/G1, percentage of cells” value is given as 71.45%; the “G2/GM, percentage of cells” value is 13.04%; the “S, percentage of cells” value came to 15.51%. For the same compound, the “Compound(G0/G1)−CON(G0/G1)” value in the assay with U251 cells (increase vs control) is recorded as 26.97%.

By IC50 is commonly meant the concentration needed to halve the response being measured.
